The source of these data is ChEMBL document CHEMBL1240443, “A study of cytotoxicity of novel chlorokojic acid derivatives with their antimicrobial and antiviral activities” (Eur J Med Chem, 2010).

≈ marks a conversion by molar mass, not a printed value.

Data set [1] deals with Escherichia coli. In words: Antimicrobial activity against extended spectrum beta lactamase expressing Escherichia coli by spectrophotometry. The format is functional. The method in brief:
(§1)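 Broth microdilution in Mueller–Hinton broth. Two-fold dilutions from 256 to 0.125 µg/mL. Inoculum 10^5 c.f.u./mL, diluted from a McFarland 0.5 culture. Incubated at 35 °C for 24 h and 48 h in a humid chamber, triplicate.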

The test system of data set [2] is Escherichia coli. As to the kind of experiment: Antimicrobial activity against Escherichia coli ATCC 35218 by spectrophotometry. The format is functional. The method, boiled down: as §1
A short description of data set [3]: Cytotoxicity against MDBK cells after 48 hrs. It is filed as cell-based, Bos taurus. Conditions: cattle.
The test system of data set [4] is Pseudomonas aeruginosa. In words: microbe, parasite or virus in culture. Conditions: ATCC 10145.
The test system of data set [5] is Acinetobacter baumannii. In words: Antimicrobial activity against cephalosporin-resistant Acinetobacter baumannii by spectrophotometry. The format is functional. The method in brief:
as §1

For data set [6], the system named is Enterococcus faecalis. As to the kind of experiment: Antimicrobial activity against cephalosporin-resistant Enterococcus faecalis by spectrophotometry. It is filed as functional. The method, boiled down:
as §1

Data set [7] deals with Pseudomonas aeruginosa. In words: Antimicrobial activity against trimethoprim-sulfamethoxazole and tazobactum-induced Pseudomonas aeruginosa by spectrophotometry. It is filed as functional. The method, boiled down:
as §1

Data set [8] has as its system Enterococcus faecalis. As to the kind of experiment: Antimicrobial activity against Enterococcus faecalis ATCC 29212 by spectrophotometry. The format is functional. The method, boiled down: as §1
Data set [9] relates to Bacillus subtilis. As to the kind of experiment: Antimicrobial activity against Bacillus subtilis ATCC 6633 by spectrophotometry. The format is functional. The method, boiled down: as §1
The test system of data set [10] is Proteus mirabilis. As to the kind of experiment: Antimicrobial activity against extended spectrum beta lactamase expressing Proteus mirabilis by spectrophotometry. It is filed as functional. The method in brief:
as §1

Data set [11] has as its system Acinetobacter baumannii. As to the kind of experiment: Antimicrobial activity against Acinetobacter baumannii RSKK 02026 by spectrophotometry. The format is functional. The method, boiled down:
as §1

Data set [12] has as its system Candida albicans. As to the kind of experiment: Antifungal activity against Candida albicans ATCC 10231 by spectrophotometry. The format is functional. The method, boiled down:
(§2)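 Yeast broth microdilution in RPMI-1640 with L-glutamine, buffered to pH 7 with MOPS. Inoculum 10^5 c.f.u./mL, prepared by the spectrophotometric method. Two-fold dilutions from 256 to 0.125 µg/mL. Incubated at 35 °C for 24 h and 48 h in a humid chamber, triplicate.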

Data set [13] is described as follows: Cytotoxicity against african green monkey Vero cells after 48 hrs. It is filed as cell-based. Particulars: chlorocebus sabaeus. The method, boiled down: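 Confluent cell monolayers exposed to two-fold (Log2) dilutions of each sample (51.2–0.012 µg/mL) in EMEM, 5% CO2, 37 °C, 48 h. Scored by light microscopy against untreated cultures; rows damaging all cells counted toxic. Maximum non-toxic concentration (MNTC, µg/mL) taken as highest concentration leaving cells unaffected. Vero grown in EMEM/10% fetal calf serum with streptomycin/penicillin.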

The test system of data set [14] is Klebsiella pneumoniae. As to the kind of experiment: Antimicrobial activity against Klebsiella pneumoniae RSKK 574 by spectrophotometry. It is filed as functional. The method, boiled down:
as §1

In data set [15] the test system is Bacillus subtilis. In words: Antimicrobial activity against ceftriaxone-resistant Bacillus subtilis by spectrophotometry. It is filed as functional. The method, boiled down:
as §1

Data set [16] concerns Klebsiella pneumoniae. As to the kind of experiment: Antimicrobial activity against extended spectrum beta lactamase expressing Klebsiella pneumoniae by spectrophotometry. It is filed as functional. The method in brief:
as §1

For data set [17], the system named is Staphylococcus aureus. As to the kind of experiment: Antimicrobial activity against methicillin-resistant Staphylococcus aureus by spectrophotometry. It is filed as functional. The method in brief:
as §1

Data set [18] deals with Proteus mirabilis. As to the kind of experiment: Antimicrobial activity against Proteus mirabilis ATCC 7002 by spectrophotometry. The format is functional. The method in brief: as §1
Data set [19] has as its system Candida parapsilosis. In words: Antifungal activity against Candida parapsilosis ATCC 22019 by spectrophotometry. It is filed as functional. Conditions: Lodderomyces parapsilosis. The method, boiled down:
as §2

In data set [20] the test system is Human respirovirus 3. As to the kind of experiment: Antiviral activity against parainfluenza-3 virus infected in Vero cells assessed as reduction of virus-induced cytopathic effect. The format is functional. The method, boiled down: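 Vero cells grown in EMEM with 10% fetal calf serum. Two-fold dilutions from 51.2 to 0.012 µg/mL, with PI-3 added at its TCID50-based titre, held 2 h at 37 °C in 5% CO2. CPE scored by microscope against untreated controls, giving the CPE-inhibitory concentration range.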
Background: Damage to the host cells serves as the signal in cytopathic effect assays.

Turning to `O=c1cc(CCl)oc(CN2CCC(O)(c3ccc(Cl)c(C(F)(F)F)c3)CC2)c1O`, the MIC in data set [1] stood at 64 µg/mL (≈ 142 µM); in data set [2] it was 4 µg/mL (≈ 8.84 µM); in data set [4], 2 µg/mL (≈ 4.42 µM); in data set [5], 16 µg/mL (≈ 35.4 µM); in data set [6], 32 µg/mL (≈ 70.8 µM); in [7], 16 µg/mL (≈ 35.4 µM). Also, the MIC in data set [8] stood at 16 µg/mL (≈ 35.4 µM); in data set [9], 1 µg/mL (≈ 2.21 µM); in [10] it was 64 µg/mL (≈ 142 µM); in [11], 4 µg/mL (≈ 8.84 µM); in data set [12], 4 µg/mL (≈ 8.84 µM); in data set [14] it was 4 µg/mL (≈ 8.84 µM). In addition, the MIC worked out at 2 µg/mL (≈ 4.42 µM) in [15]; 64 µg/mL (≈ 142 µM) in data set [16]; 64 µg/mL (≈ 142 µM) in data set [17]; 8 µg/mL (≈ 17.7 µM) in data set [18]; 8 µg/mL (≈ 17.7 µM) in [19]. The MNTC at 48 h in [3] was found to be 0.8 µg/mL; in [13] it was 0.4 µg/mL. In addition, the CPE-inhibitory concentration in data set [20] was determined as 0.05 µg/mL.
In the case of `CC(=O)N1CCN(c2ccc(OCC3COC(Cn4ccnc4)(c4ccc(Cl)cc4Cl)O3)cc2)CC1` (stereo not drawn) [KETOCONAZOLE], the MIC in [12] and in data set [19] was 1 µg/mL (≈ 1.88 µM) throughout.
`C[C@H]1COc2c(N3CCN(C)CC3)c(F)cc3c(=O)c(C(=O)O)cn1c23.C[C@H]1COc2c(N3CCN(C)CC3)c(F)cc3c(=O)c(C(=O)O)cn1c23.O` [LEVOFLOXACIN]: the MIC in [5] is 64 µg/mL; in [6] it was 32 µg/mL; in [8], 0.5 µg/mL; in [10], 1 µg/mL; in [11], 0.12 µg/mL; in data set [14], under 0.12 µg/mL. The figures for the MIC in data set [17] and in data set [18] were 128 µg/mL and under 0.12 µg/mL, respectively.
Regarding GENTAMICIN, the MIC in [7] was 2 µg/mL.
Consider `CC1COc2c(N3CCN(C)CC3)c(F)cc3c(=O)c(C(=O)O)cn1c23` (stereo not drawn) [OFLOXACIN], for which the MIC was 64 µg/mL (≈ 177 µM) in data set [5]; 32 µg/mL (≈ 88.6 µM) in data set [6]; 1 µg/mL (≈ 2.77 µM) in data set [8]; 1 µg/mL (≈ 2.77 µM) in data set [10]; 0.12 µg/mL (≈ 0.332 µM) in [11]; under 0.12 µg/mL in [14]. The MIC was 64 µg/mL (≈ 177 µM) in [17] and under 0.12 µg/mL in data set [18].
For the compound `O=c1cc(CCl)oc(CN2CCN(Cc3ccc(Cl)c(Cl)c3)CC2)c1O`, the MIC came out at 4 µg/mL (≈ 9.58 µM) in data set [1]; 8 µg/mL (≈ 19.2 µM) in data set [2]; 4 µg/mL (≈ 9.58 µM) in data set [4]; 16 µg/mL (≈ 38.3 µM) in [5]; 128 µg/mL (≈ 306 µM) in data set [6]; 16 µg/mL (≈ 38.3 µM) in data set [7]. In addition, the MIC in data set [8] was 16 µg/mL (≈ 38.3 µM); in data set [9], 1 µg/mL (≈ 2.39 µM); in [10], 64 µg/mL (≈ 153 µM); in data set [11], 8 µg/mL (≈ 19.2 µM); in data set [12], 4 µg/mL (≈ 9.58 µM); in [14], 8 µg/mL (≈ 19.2 µM). In addition, the MIC was 2 µg/mL (≈ 4.79 µM) in [15]; 4 µg/mL (≈ 9.58 µM) in data set [16]; 128 µg/mL (≈ 306 µM) in data set [17]; 16 µg/mL (≈ 38.3 µM) in [18]; 8 µg/mL (≈ 19.2 µM) in data set [19]. The results for the MNTC at 48 h in data set [3] and in [13] were 0.4 µg/mL and 0.8 µg/mL, respectively. The CPE-inhibitory concentration in data set [20] amounted to 0.05 µg/mL.
In data set [3], `Nc1nc2c(ncn2COCCO)c(=O)[nH]1` [ACYCLOVIR] yielded an MNTC at 48 h of 1.6 µg/mL. Moreover, the CPE-inhibitory concentration in data set [20] came out at 0.012 µg/mL.
For the compound `CCOC(=O)C1=C[C@@H](OC(CC)CC)[C@H](NC(C)=O)[C@@H](N)C1` [OSELTAMIVIR], the MNTC at 48 h in [13] worked out at 1.6 µg/mL. In addition, the CPE-inhibitory concentration in data set [20] came out at 0.012 µg/mL.
